We go through 10 molecules from ChEMBL document CHEMBL1140840, “New insight for fluoroquinophenoxazine derivatives as possibly new potent topoisomerase I inhibitor” (Bioorg Med Chem Lett, 2008).

The subject of one test is MDA-MB-231. In words: Cytotoxicity against human MDA-MB-231 cells. It counts as functional, cell-based. In short, it runs like this: (§1)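 Cells seeded at 2–4 × 10⁴ per well, grown overnight in medium with 10% FBS at 37 °C under 5% CO₂. On day 2 the medium was replaced with medium holding graded compound concentrations. Absorbance was read at 450 nm. IC50 came from a four-parameter logistic fit. Mean ± SD of three experiments, each in triplicate.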

A further test has as its system HeLa. The test is described as follows: Cytotoxicity against human HeLa cells. It counts as functional, cell-based. The procedure, abridged: as §1
Another test has as its system DU-145. In words: Cytotoxicity against human DU145 cells. It counts as functional, cell-based. The procedure, abridged: as §1
Test [1] addresses DNA topoisomerase 2-alpha (Homo sapiens) (UniProt P11388). The test is described as follows: Inhibition of human topoisomerase 2alpha assessed as relaxation of supercoiled DNA pBR322 at 2 uM relative to etoposide. The procedure, abridged:
(§2)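 Human topo IIα (2 units) with 200 ng supercoiled pBR322 in 10 mM Tris-HCl pH 7.9, 50 mM NaCl, 5 mM MgCl2, 1 mM EDTA, 1 mM ATP, 15 µg/mL BSA, 30 min at 30 °C. Compounds at 2 or 10 µM, from 20 mM DMSO stocks. Stopped with EDTA. Products on 1% agarose, stained with ethidium bromide. Supercoiled DNA quantified under UV.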

Test [2] is filed under the species Bos taurus. The test is described as follows: Inhibition of calf thymus topoisomerase 1 assessed as relaxation of supercoiled DNA pBR322 at 2 uM relative to camptothecin.
For a further test, the system named is HCT-116. In words: Cytotoxicity against human HCT116 cells. It counts as functional, cell-based. The procedure, abridged:
as §1

For test [3], the target named is DNA topoisomerase 2-alpha (Homo sapiens) (UniProt P11388). In words: Inhibition of human topoisomerase 2alpha assessed as relaxation of supercoiled DNA pBR322 at 10 uM relative to etoposide. The procedure, abridged: as §2
Another test concerns HL-60. In words: Cytotoxicity against human HL60 cells. It counts as functional, cell-based. In short, it runs like this:
as §1

Test [4] is filed under the species Bos taurus. In words: Inhibition of calf thymus topoisomerase 1 assessed as relaxation of supercoiled DNA pBR322 at 20 uM relative to camptothecin.

The structures appear in SMILES notation.

Sequence of DNA topoisomerase 2-alpha (Homo sapiens) (P11388 whole entry): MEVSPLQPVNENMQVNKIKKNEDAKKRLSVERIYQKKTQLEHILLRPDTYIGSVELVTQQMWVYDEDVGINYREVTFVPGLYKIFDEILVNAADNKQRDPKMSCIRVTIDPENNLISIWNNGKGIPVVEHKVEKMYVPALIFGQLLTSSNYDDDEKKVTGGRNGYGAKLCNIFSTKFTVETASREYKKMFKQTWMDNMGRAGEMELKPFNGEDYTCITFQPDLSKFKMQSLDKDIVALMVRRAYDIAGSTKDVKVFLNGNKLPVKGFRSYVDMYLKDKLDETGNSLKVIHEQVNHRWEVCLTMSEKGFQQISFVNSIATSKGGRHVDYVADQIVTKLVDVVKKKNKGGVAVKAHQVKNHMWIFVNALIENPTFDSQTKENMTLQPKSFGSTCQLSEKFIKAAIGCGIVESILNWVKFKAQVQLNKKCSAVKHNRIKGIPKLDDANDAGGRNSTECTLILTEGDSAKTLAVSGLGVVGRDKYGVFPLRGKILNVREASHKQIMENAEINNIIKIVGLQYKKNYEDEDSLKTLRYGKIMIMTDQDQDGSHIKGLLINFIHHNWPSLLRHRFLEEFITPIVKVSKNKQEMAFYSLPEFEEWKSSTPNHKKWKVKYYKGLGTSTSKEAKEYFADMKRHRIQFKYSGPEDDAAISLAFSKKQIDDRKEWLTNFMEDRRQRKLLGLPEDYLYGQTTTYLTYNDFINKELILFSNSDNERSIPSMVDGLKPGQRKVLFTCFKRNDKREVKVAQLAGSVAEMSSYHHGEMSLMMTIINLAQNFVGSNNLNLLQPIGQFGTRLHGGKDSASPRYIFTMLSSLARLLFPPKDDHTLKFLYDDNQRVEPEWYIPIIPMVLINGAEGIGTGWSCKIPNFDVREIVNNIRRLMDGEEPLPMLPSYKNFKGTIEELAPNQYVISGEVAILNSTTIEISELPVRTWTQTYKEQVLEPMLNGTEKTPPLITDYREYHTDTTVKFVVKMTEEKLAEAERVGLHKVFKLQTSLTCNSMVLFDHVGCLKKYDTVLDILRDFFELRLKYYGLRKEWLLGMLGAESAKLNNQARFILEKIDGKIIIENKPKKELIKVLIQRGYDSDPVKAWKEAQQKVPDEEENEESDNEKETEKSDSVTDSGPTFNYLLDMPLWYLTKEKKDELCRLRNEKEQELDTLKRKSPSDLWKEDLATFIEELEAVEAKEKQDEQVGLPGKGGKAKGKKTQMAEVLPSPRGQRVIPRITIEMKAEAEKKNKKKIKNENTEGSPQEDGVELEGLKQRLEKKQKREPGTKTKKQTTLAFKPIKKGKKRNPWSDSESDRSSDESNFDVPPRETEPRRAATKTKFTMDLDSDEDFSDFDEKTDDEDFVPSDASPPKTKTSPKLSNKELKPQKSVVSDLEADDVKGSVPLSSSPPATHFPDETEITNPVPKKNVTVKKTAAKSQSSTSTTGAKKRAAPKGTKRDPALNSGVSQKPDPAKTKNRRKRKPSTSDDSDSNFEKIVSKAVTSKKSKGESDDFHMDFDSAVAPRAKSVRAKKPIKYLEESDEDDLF

Take `O=C(O)c1cn2c3c(c(F)c(F)cc3c1=O)Oc1ccccc1-2`: the IC50 in the test with MDA-MB-231 is over 50 µM; in the test on HeLa it was over 50 µM; in the test with DU-145 it was over 50 µM; in the test on HCT-116, 6.3 µM; in the test with HL-60 it was over 50 µM. The inhibition in test [1] was 0.5%; in the test listed under Bos taurus [2], 53.5%; in [3], 82.4%; in the test listed under Bos taurus [4], 96.6%.
In the case of `N[C@H]1CCN(c2c(F)cc3c(=O)c(C(=O)O)cn4c3c2Oc2ccccc2-4)C1`, the IC50 is 4.34 µM with MDA-MB-231; 2.33 µM in the test on HeLa; 1.82 µM in the test with DU-145; 0.87 µM in the test on HCT-116; 2.4 µM in the test on HL-60. Also, the inhibition worked out at 89.1% in test [1], 88.9% in the test listed under Bos taurus [2], 89.4% in test [3] and 90.2% in the test filed under Bos taurus [4].
With `COc1cc([C@@H]2c3cc4c(cc3[C@@H](O[C@@H]3O[C@@H]5CO[C@@H](C)O[C@H]5[C@H](O)[C@H]3O)[C@H]3COC(=O)[C@H]23)OCO4)cc(OC)c1O` [ETOPOSIDE], the IC50 came out at 16.2 µM with MDA-MB-231; 18.2 µM in the test on HeLa; 29.8 µM in the test with DU-145; 15.1 µM in the test with HCT-116; 1.44 µM with HL-60. Also, the values for the inhibition in [1] and in test [3] were 0.7% and 40.9%, respectively.
As for `CC[C@@]1(O)C(=O)OCc2c1cc1n(c2=O)Cc2cc3ccccc3nc2-1` [CAMPTOTHECIN], the IC50 in the test with MDA-MB-231 is 4.16 µM; in the test on HeLa, 1.08 µM; in the test on DU-145, 3.2 µM; in the test on HCT-116, 1 µM; in the test on HL-60, 0.013 µM. The inhibition in the test listed under Bos taurus [2] is 63.3%; in the test listed under Bos taurus [4] it was 84.1%.
For `N[C@H]1CCN(c2c(F)cc3c(=O)c(C(=O)O)cn4c3c2Sc2ccccc2-4)C1`, the half-inhibitory concentration (IC50) in the test with MDA-MB-231 is 19.2 µM; with HeLa it was 5.08 µM; in the test on DU-145 it was 19.3 µM; in the test with HCT-116 it was 2.41 µM; in the test with HL-60, 11.5 µM. Also, the inhibition was determined as 57% in test [1], 45.1% in the test listed under Bos taurus [2], 91.7% in [3] and 97.2% in the test filed under Bos taurus [4].
Consider `N[C@H]1CCN(c2c(F)cc3c(=O)c(C(=O)O)cn4c3c2Oc2nc(O)ncc2-4)C1`, for which the half-inhibitory concentration (IC50) in the test with MDA-MB-231, with HeLa, in the test with DU-145, with HCT-116 and in the test with HL-60 was over 50 µM in each case. The inhibition was found to be 0% in test [1], 32.4% in the test listed under Bos taurus [2], 28.8% in test [3] and 0% in the test listed under Bos taurus [4].
`COc1cccc2c1C(=O)c1c(O)c3c(c(O)c1C2=O)C[C@@](O)(C(=O)CO)C[C@@H]3O[C@H]1C[C@H](N)[C@H](O)[C@H](C)O1` [DOXORUBICIN]: the IC50 with MDA-MB-231 is 1.39 µM; with HeLa it was 3.09 µM; in the test on DU-145, 1.57 µM; with HCT-116, 1.1 µM; in the test on HL-60, 0.72 µM.
Regarding `N[C@H]1CCN(c2c(F)cc3c(=O)c(C(=O)O)cn4c3c2Oc2cc(S(=O)(=O)O)c3ccccc3c2-4)C1`, the IC50 in the test with MDA-MB-231, with HeLa, in the test with DU-145, in the test on HCT-116 and with HL-60 was over 50 µM throughout. Moreover, the inhibition in test [1] came out at 1.9%; in the test filed under Bos taurus [2], 39.1%; in test [3], 24.7%; in the test listed under Bos taurus [4] it was 25%.
As to `N[C@H]1CCN(c2c(F)cc3c(=O)c(C(=O)O)cn4c3c2Oc2ccc(Cl)cc2-4)C1`, the IC50 in the test with MDA-MB-231 stood at 19.3 µM; in the test with HeLa, 2.01 µM; with DU-145 it was 17.6 µM; in the test on HCT-116 it was 2.56 µM; in the test with HL-60, 1.63 µM. The inhibition amounted to 89% in test [1], 87.9% in the test listed under Bos taurus [2], 88.6% in [3] and 86.1% in the test filed under Bos taurus [4].
With `N[C@H]1CCN(c2c(F)cc3c(=O)c(C(=O)O)cn4c3c2Oc2ccc([N+](=O)[O-])cc2-4)C1`, the IC50 in the test on MDA-MB-231 was 19.8 µM; in the test with HeLa, 17.7 µM; in the test with DU-145, 13.8 µM; with HCT-116 it was 7.45 µM; in the test with HL-60, 9.93 µM. Also, the inhibition amounted to 26% in [1], 65.7% in the test filed under Bos taurus [2], 91.6% in test [3] and 95.3% in the test listed under Bos taurus [4].

One may read the IC50 as the concentration that inhibits the measured activity by half. A lower IC50 goes with inhibition by little substance. As usually defined, the inhibition is the share of the control response that was lost under treatment.
